Shown are actives, neighbours in structure and some others; about 2.2% of the full set was active somewhere.
Cneo AK release – causes C. neoformans cell lysis; adenylate kinase release luminescence, 4 h; normalised: neutral wells 0, clomiphene wells 100; lysis activity, % at 15 µM; 360,000 tested, 0.2% active;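 active = mean lysis activity across replicates of at least 80%, whatever share of replicates individually reach that level; inactive = mean lysis activity below 80%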
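Signal: Adenylate kinase release luminescence | Assay system: Log-phase Cryptococcus neoformans yeast cells | Input: Cells at 5 × 10^6 per mL | Buffer or medium: Fresh YPD growth medium | Compound: Single dose | Schedule: Static 4 h at 37 °C with compound, 1 h detection | Controls: Clomiphene | Read-out: Luminescence rise reflecting yeast cell lysis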
Yeast superoxide – yeast age-related superoxide inhibition as caloric restriction mimetic. 330,000 tested, 0.18% active. S. cerevisiae aged cells, superoxide DHE fluorescence; stronger effect = lower value. superoxide response (% of plate mean), % at 10 µM. AID 2690;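 active = superoxide response under a set limit, about three screen SD below normal, cut at about 65% in these data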;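 also: yeast aged for seven days with compound at 30 °C before DHE staining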
PglD DTNB – inhibitors of Campylobacter jejuni PglD acetyltransferase | purified PglD enzyme, DTNB colorimetric CoA detection | AID 602405 | inhibition, % at 12.5 µM | 360,000 tested, 0.098% active; in the data active = inhibition above about 16%, passing the limit was not always enough; inconclusive = no clear call, values can overlap the other calls
SUMO Mot1 rescue – blocks SUMOylation pathway, rescuing yeast Mot1-301 growth; S. cerevisiae Mot1-301 growth rescue, ATP luminescence, 38.5C; percent above DMSO median, 100 means doubled; growth rescue, % at 18.8 µM; 320,000 tested, 1% active; AID 2716;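 active = every valid replicate shows activation above 250% relative to neutral control wells; inactive = the rest, any valid replicate at or below 250%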
Ecoli rRNA inh – inhibitors of bacterial rRNA selective over humanized ribosomes; E. coli WT GFP vs humanized-ribosome RFP mutants, fluorescence, 24 h; stronger effect = lower value; DMSO median 0, no signal -100; GFP signal change (wild-type ribosome), % (no concentration beside the values); 350,000 tested, 1.6% active;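 active = significant combined selectivity score with lowered wild-type GFP, culture density cut under 30%, mutant RFP and density less affected; inactive = any of these conditions unmet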
HepG2 tox – cytotoxic compounds in HepG2 cells | shares compounds with Ecoli rRNA inh | 30 tested, under 10 active | HepG2 viability, ATP luminescence, 72 h | activity change, negative = cytotoxicity, unspecified at 26 µM;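 active = compounds whose fitted half-maximal signal-loss concentration is at most twice their highest valid dose; inconclusive = flat curve with 30 to 70% signal loss, or poor fit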
AID977621 – growth inhibition of wild-type GFP E. coli, dose response, H69 mutant RFP, cherry-pick. shares compounds with Ecoli rRNA inh. E. coli wild-type GFP strain growth, fluorescence, 24 h. activity change, negative = inhibition at 50 µM. 1,900 tested, under 10 active;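 active = Wild-type ribosome reporter drop at least double the humanized mutant ribosome reporter drop, growth loss under a set limit; inconclusive = no clear call, values can overlap the other calls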;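 also: wild-type GFP and H69 mutant RFP strains grown together 50/50 in each well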
AID977628 – E. coli growth inhibition, wild-type GFP versus h24 humanized RFP strain, dose response, h24 mutant RFP vs wild-type GFP, cherry-pick; 1,900 tested, under 10 active; AID 977628; E. coli WT GFP strain growth, fluorescence, 24 h; shares compounds with Ecoli rRNA inh; activity change, negative = inhibition at 50 µM;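 active = compound lowering the normal-ribosome reporter at least twice as much as the humanized-ribosome reporter, growth loss under a set limit; inconclusive = no clear call, values can overlap the other calls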;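 also: wild-type GFP and h24 humanized RFP strains co-cultured 1 to 1 per well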
A number is an active result; – = inactive; ? = inconclusive; · = not tested or not shown.

SMILES	Cneo AK release	Yeast superoxide	PglD DTNB	SUMO Mot1 rescue	Ecoli rRNA inh	AID977621	AID977628	others
COc1ccc(CN(C)C[C@H]2OCCCC[C@H](C)Oc3ccc(NS(=O)(=O)c4cn(C)cn4)cc3C(=O)N([C@@H](C)CO)C[C@H]2C)cc1	–	·	–	·	–	·	·
C=CCOC(=O)[C@@H]1[C@H]2C(=O)O[C@H](c3ccccc3)[C@H](c3ccccc3)N2[C@H](c2ccc(OCCOC(=O)[C@@H]3C[C@@H]4C(=O)NCC(=O)N4[C@@H]3c3ccc(O)cc3)cc2)[C@@]12C(=O)Nc1ccc(I)cc12	–	·	–	·	·	·	·
COc1ccc(C)cc1NC(=O)CSCc1ccccc1C	–	–	–	–	–	·	·
COCc1c(C#N)c(NCCc2ccc(F)cc2)nc(C)c1[N+](=O)[O-]	·	–	·	–	-17	–	–
CCSc1nc2ccccc2n1CCC(=O)O	–	–	–	–	·	·	·
Cc1cccc(-c2ccc([C@H]3[C@@H](CO)N4C(=O)CN(C(=O)c5cnccn5)C[C@@H]34)cc2)c1	·	·	·	·	–	·	·
CN(C(=O)COC(=O)CNC(=O)c1ccccc1Cl)c1ccccc1	·	–	·	–	–	·	·
CCn1c(COc2ccccc2)nnc1SCC(=O)Nc1cc(OC)ccc1OC	–	–	–	–	·	·	·
CCn1c(C)csc1=NC(=O)c1ccccc1	–	–	–	–	·	·	·
COc1ccc2nc(SCC(=O)Nc3ccccc3)[nH]c2c1	·	–	·	–	-20.3	–	·
Cc1nn(CC(=O)Nc2cccc(O)c2)c(=O)c2ccccc12	–	·	–	·	–	·	·
C#CC(C)(C)NC(=O)c1ccc(-c2ccccc2F)cc1	·	–	·	–	-23	–	–
CC(CCc1ccccc1)NC(=O)CCC1CCCC1 (stereo not given)	–	–	–	–	-21.4	–	–
O=C(CSc1nc(C2CC2)nc2ccccc12)Nc1ccccc1N1CCOCC1	·	–	·	–	-17	–	–
COCCNC(=O)C[C@@H]1C[C@@H]2c3cc(NC(=O)c4ccc5c(c4)OCO5)ccc3O[C@@H]2[C@H](CO)O1	–	·	–	·	–	·	·
CSc1cccc(NC(=S)NC(=O)CCc2ccccc2)c1	–	–	–	–	–	·	·
COc1cccc(NC(=O)CN2CCSc3ccccc32)c1	·	–	·	–	–	·	·
N#CC1CN(Cc2ccccc2)CN(Cc2ccccc2)C1	·	–	·	–	-26.9	·	?
c1cc2cc(-c3c(-c4ccc5c(c4)OCO5)noc3-c3ccsc3)ccc2[nH]1	–	–	–	–	-13	–	–
C[C@@H]1CCCCO[C@@H](CN(C)C(=O)CCCN(C)C)[C@H](C)CN([C@@H](C)CO)C(=O)c2cc(NC(=O)Nc3cccc4ccccc34)ccc2O1	–	·	–	·	–	·	?
Cc1cc(CNC(=O)COc2ccccc2)c2ccccc2n1	·	·	·	·	–	·	·
Cc1ccc(Cc2c(-c3cccc(Br)c3)nc3ccc(C)cn23)cc1	·	·	·	·	-27	–	–
Cc1ccc(C(=O)OCC(=O)c2c[nH]c3ccccc23)cc1NC(=O)c1ccco1	·	–	·	–	-20	·	?
COc1ccccc1NC(=O)CSc1ncc(CO)n1Cc1ccc(F)cc1	–	–	–	–	-20	–	–
CCCCc1cc2c(cc1NC(=O)CN1CCCCC1)OCCO2	–	–	–	–	-18	·	–
SMILES	Cneo AK release	Yeast superoxide	PglD DTNB	SUMO Mot1 rescue	Ecoli rRNA inh	AID977621	AID977628	others
Cc1ccc(NC(=O)c2ccc3ncsc3c2)cc1S(=O)(=O)N(C)C	·	–	·	–	-23	–	·
O=C(Cc1ccc(Br)cc1)Nc1cccc(-c2cn3c(n2)SCC3)c1	·	–	·	–	-21	–	–
COc1ccc(NC(=O)N(C)C[C@H]2Oc3ccc(NS(=O)(=O)c4ccc(OC)cc4)cc3C(=O)N([C@H](C)CO)C[C@H]2C)cc1	–	·	–	·	–	·	·
CC=Cc1ccc2n(c1=O)C[C@H]1[C@H](CO)[C@@H](C(=O)N3CCCCC3)[C@@H]2N1CC1CCCC1 (mixture of isomers)	–	·	–	·	–	·	·
C[C@@H]1CN([C@@H](C)CO)S(=O)(=O)c2ccc(C#C[C@@H](C)O)cc2O[C@H]1CN(C)CC1CC1	·	·	·	·	–	·	·
CCOC(=O)CN1C(=O)C(CC)Oc2ccc(Cl)cc21 (stereo not given)	–	–	–	–	-30	–	–
O=C(CSc1ccccc1)Nc1cccc(NC(=O)c2ccco2)c1	–	–	–	–	-21	?	·
C(=C(c1ccccc1)c1ccccc1)c1ccccn1	–	–	–	–	-39	–	·
N#Cc1nc(-c2ccco2)oc1NCc1ccccc1Cl	–	–	–	–	-27	–	–
Cc1ccc(C)c(NC(=O)CSc2nc3nc(-c4cccs4)cc(C(F)(F)F)c3c(=O)[nH]2)c1	–	–	–	–	-20	·	?	HepG2 tox=–
O=C(Nc1ccc(Cl)cn1)c1ccc([N+](=O)[O-])o1	·	·	·	·	-20.6	–	–
C[C@@H]1CCCCO[C@H](CN(C)C(=O)CCCN(C)C)[C@@H](C)CN([C@@H](C)CO)C(=O)c2cc(NC(=O)Nc3cccc4ccccc34)ccc2O1	–	·	–	·	-38.9	–	?
O=C(Nc1ccc(S(=O)(=O)Nc2ccccc2)cc1)C1CC1	–	–	–	–	–	·	·
C[C@H]1CN([C@@H](C)CO)C(=O)c2cc(-c3ccncc3)cnc2O[C@H]1CN(C)C(=O)c1ccncc1	–	·	–	·	–	·	·
O=C(COC(=O)c1cccc(S(=O)(=O)N2CCCCC2)c1)NCc1cccc(Cl)c1	–	·	–	·	-15	·	–
COc1ccc(-c2nc3c(C)cc(Br)cn3c2Cc2ccc(C)cc2)cc1OC	–	·	–	·	-6.1	·	?
C[C@H]1CCCCO[C@H](CN(C)C(=O)CCCN(C)C)[C@@H](C)CN([C@@H](C)CO)C(=O)c2cc(NC(=O)Nc3cccc4ccccc34)ccc2O1	–	·	–	·	–	?	–
O=C(Nc1cccnc1)c1ccc([N+](=O)[O-])o1	–	–	–	–	-19.1	·	?
COc1cc2c(c(OC)c1OC)C(c1ccc(O)cc1)CC(=O)O2 (stereo not given)	–	–	–	·	–	·	·
Nc1[nH]c(C(=O)c2ccccc2)c(-c2ccc3c(c2)OCO3)c1C(=O)NCCc1c[nH]c2ccccc12	·	·	·	·	-15	?	·
COCC(=O)N1C[C@@H](C)[C@H](OC)CN(C)C(=O)c2ccc(NS(C)(=O)=O)cc2OC[C@H]1C	–	·	–	·	–	·	·
Cc1ccc2nc(SCC(=O)Nc3c(F)cccc3F)[nH]c2c1	–	–	–	–	-22	·	?
CC(C)C#Cc1ccc([C@H]2[C@H](CO)N3C(=O)CN(C(=O)Cc4ccccc4)C[C@@H]23)cc1	·	·	·	·	–	·	·
CC(C)(C)c1cc(-c2n[nH]c(=S)n2-c2ccc(Cl)cc2)n[nH]1	·	–	·	–	-31	?	·
CS(=O)(=O)Nc1ccc2c(c1)[C@H]1C[C@@H](CC(=O)NCc3ccc(Oc4ccccc4)cc3)O[C@@H](CO)[C@H]1O2	–	·	–	·	–	·	·
